The array DNA melting data of Ke et al. (doi:10.1101/2024.01.08.574731)

Tests used:
[1] = folding enthalpy; higher = less favourable; fluorescence melt of hairpins on a sequencing array, two-state fit; conditions: sodium 0.088 M
Procedure, shortened: (§1)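 Folding enthalpy and melting temperature were estimated with bootstrapped two-state fits and combined across four replicates by inverse-variance weighting, with fitted temperatures raised by 9.35 °C to match UV melts. The data were Cy3 fluorescence of library hairpins, with annealed Cy3 and quencher oligos, on a sequenced MiSeq flow cell in 50 mM Na-HEPES pH 8.0, 25 mM NaCl, imaged in 2.5 °C steps up to 60 °C and normalised to pre-quench Cy3 and control constructs.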

[2] = melting temperature; fluorescence melt of hairpins on a sequencing array, two-state fit, raised by 9.35 °C to match UV melts; conditions: sodium 0.088 M
Procedure, shortened: as §1

Sequence | folding enthalpy [1] [kcal/mol] | Tm [2] [°C]
GAAGAGCGAAAGCTTTC (((.(((....)))))) | -12.2 | 31.1
GAAGAGGGAAACTTCTTC (((((.(....).))))) | -30.1 | 41
GAAGATGGAAACATCTCC (.(((((....))))).) | -16.3 | 33.4
GAAGATGGAAACATCTTC (((((((....))))))) | -48.6 | 53.5
GAAGCACGAAAGTGTTTC (((.(((....))).))) | -35.2 | 51.1
GAAGCAGGAAACTGTTTC (((.(((....))).))) | -26.7 | 38.8
GAAGCCCGAAAGGGTTTC (((.(((....))).))) | -34.4 | 56.2
GAAGCCGAAAGGCGGTTC ((((((....)))..))) | -9.79 | 47.1
GAAGCCGAAAGGCGTTTC ((((((....)))..))) | -8.82 | 44.7
GAAGCCGAAAGGCTGTTC ((((((....)))..))) | -10.4 | 47.4
GAAGCCGCGAAAGCGTTC (((..(((....)))))) | -11 | 26.3
GAAGCCGGAAACGGCTCC (.(((((....))))).) | -9.15 | 46.8
GAAGCGGAAACGCTTC ((((((....)))))) | -33.6 | 67.6
GAAGCTGAAAAGCTTC ((((((....)))))) | -31.2 | 58.3
GAAGCTGGAAACAGTTTC (((.(((....))).))) | -27.1 | 41.6
GAAGGAGGAAACTCCCTC ((.((((....)))).)) | -12.1 | 28.4
GAAGGCACGAAAGTGTTC (((..(((....)))))) | -9.46 | 24.6
GAAGGCCGAAAGGCTTTC (((.(((....))).))) | -20.6 | 54.2
GAAGGCGAAAGCCGATTC ((((((....)))..))) | -14.7 | 57.8
GAAGGCGAAAGCCGTTTC ((((((....)))..))) | -10.9 | 39
GAAGGCGAAAGCCTCTTC ((((((....)))..))) | -21.5 | 54.5
GAAGGGAAACCTTC (((((....))))) | -20.9 | 42.5
GAAGGTGGAAACACCCTC ((.((((....)))).)) | -12.1 | 33.8

Sequence | folding enthalpy [1] [kcal/mol] | Tm [2] [°C]
GAAGTACCGAAAGGTTTC (((..(((....)))))) | -9.64 | 27.2
GAAGTACGAAAGTAATTC (((.(((....))).))) | -25.9 | 42.9
GAAGTCCGAAAGGATTTC (((.(((....))).))) | -31.6 | 50.2
GAAGTGCCGAAAGGCTTC (((..(((....)))))) | -7.5 | 35.5
GAAGTGCGAAAGCATTC (((.(((....)))))) | -13.5 | 36.2
GAAGTGGGAAACCACTCC (.(((((....))))).) | -14 | 38.4
GAAGTGGGAAACCATTTC (((.(((....))).))) | -30.7 | 36.6
GAAGTGGGAAACCGCTTC ((((.((....)).)))) | -31.4 | 51.6
GAATACGAAAGTAGTTC ((((((....))).))) | -10.9 | 26.8
GAATACGAAAGTATATTC ((((((....)))..))) | -15.9 | 26.8
GAATACGAAAGTATCTTC ((((((....)))..))) | -28.1 | 46.2
GAATACGAAAGTATTTTC ((((((....)))..))) | -19.9 | 36.9
GAATACGGAAACGCATTC ((((.((....)).)))) | -29.8 | 36.8
GAATACGGAAACGTATCC (.(((((....))))).) | -15.8 | 35.1
GAATAGGCGAAAGCCTTC (((..(((....)))))) | -8.6 | 29.1
GAATAGGGAAACCTATTC (((((((....))))))) | -42.1 | 50
GAATATGCGAAAGCATTC (((..(((....)))))) | -9.12 | 25
GAATATGGAAACATATCC (.(((((....))))).) | -13.6 | 24.6
GAATCACGAAAGTGTTC (((.(((....)))))) | -15.5 | 39.3
GAATCAGGAAACCGATTC (((((.(....).))))) | -26.3 | 37.8
GAATCCCGAAAGGGGTTC (((.(((....))).))) | -33.9 | 58.1
GAATCCGAAAGGAAATTC ((((((....)))..))) | -15.5 | 29.1
GAATCCGAAAGGAACTTC ((((((....)))..))) | -13.1 | 33.1

Sequence | folding enthalpy [1] [kcal/mol] | Tm [2] [°C]
GAATCCGAAAGGAGCTTC ((((((....)))..))) | -23.6 | 41.6
GAATCCGGAAACGGATTC (((((((....))))))) | -45.2 | 63.6
GAATCTGGAAACAGATCC (.(((((....))))).) | -17.1 | 33.1
GAATCTGGAAACAGGTTC (((.(((....))).))) | -31.5 | 44
GAATGAGGAAACTCATCC (.(((((....))))).) | -17.4 | 29.9
GAATGCGAAAGCAATTTC ((((((....)))..))) | -9.54 | 30.6
GAATGCGAAAGCAGCTTC ((((((....)))..))) | -23 | 39.7
GAATGCGAAAGCATATTC ((((((....)))..))) | -11.6 | 33
GAATGCGAAAGCATGTTC ((((((....)))..))) | -11.2 | 42.6
GAATGCGAAAGCATTC ((((((....)))))) | -27.6 | 68.4
GAATGCGAAAGCATTTC ((((((....))).))) | -12.5 | 50.2
GAATGCGGAAACGTGTTC (((..((....))..))) | -31.8 | 40.3
GAATGGGCGAAAGCCTTC (((..(((....)))))) | -6.79 | 32
GAATGGGGAAACCCATTC (((((((....))))))) | -33.7 | 57.6
GAATGGGGAAACCCGTTC (((.(((....))).))) | -35.5 | 48.2
GAATGTGAAAACATTC ((((((....)))))) | -35.2 | 51.3
GAATGTGGAAACACATCC (.(((((....))))).) | -14.1 | 36
GAATTACGAAAGTATTC (((.(((....)))))) | -13.5 | 31.1
GAATTCCGAAAGGACTTC (((.(((....))).))) | -27.7 | 36.1
GAATTCGGAAACGAGTTC (((.(((....))).))) | -32.5 | 43.9
GAATTGACGAAAGTCTTC (((..(((....)))))) | -11.6 | 29.6
GAATTGGGAAACTAATTC (((((.(....).))))) | -22.7 | 35.5
GAATTTGAAAAAATTC ((((((....)))))) | -26.6 | 38.8

Sequence | folding enthalpy [1] [kcal/mol] | Tm [2] [°C]
GACAAACGAAAGTTCGTC (((.(((....))).))) | -25.2 | 43.2
GACAACCGAAAGGTGGTC (((.(((....))).))) | -35.3 | 59.2
GACAACGAAAGTTCAGTC ((((((....)))..))) | -14.7 | 27.6
GACAACGAAAGTTCTGTC ((((((....)))..))) | -14.7 | 27
GACAACGAAAGTTGGTC ((((((....))).))) | -19.7 | 53.1
GACAACGGAAACGTTATC ((.((((....)))).)) | -21 | 31.5
GACAAGAAATTGTC (((((....))))) | -17.2 | 37.2
GACAAGGGAAACCCTGTC ((((.((....)).)))) | -27.8 | 42.5
GACAAGGGAAACCTCGTC (((.(((....))).))) | -22.6 | 34.5
GACACACGAAAGTGCGTC (((.(((....))).))) | -45.2 | 54.5
GACACAGGAAACTACGTC (((..((....))..))) | -17 | 28.8
GACACAGGAAACTGTGCC (.(((((....))))).) | -14.9 | 45
GACACCGAAAGGTAGGTC ((((((....)))..))) | -20.2 | 38.7
GACACCGAAAGGTCGGTC ((((((....)))..))) | -16.7 | 35
GACACCGAAAGGTCGTC ((((((....))).))) | -21.7 | 50.2
GACACCGAAAGGTCTGTC ((((((....)))..))) | -16.6 | 35.2
GACACCGAAAGGTGAGTC ((((((....)))..))) | -9.36 | 37.3
GACACCGAAAGGTTGGTC ((((((....)))..))) | -16.6 | 40.8
GACACCGGAAACGATGTC ((((.((....)).)))) | -29.6 | 45.2
GACACCGGAAACGGCGTC (((.(((....))).))) | -43 | 52.6
GACACGCGAAAGCGGTC (((.(((....)))))) | -15.3 | 56
GACACGGGAAACCACGTC (((..((....))..))) | -29 | 34.6
